Assay results of several laboratories.
CYP3A7: Cytochrome P450 3A7 (CYP3A7, Homo sapiens, UniProt P24462)

| Structure (SMILES) | tested on | test | test system | conditions | quantity | value |
| --- | --- | --- | --- | --- | --- | --- |
| CC[C@H](C)[C@H]1C(=O)N2CCC[C@H]2C(=O)O[C@H](C(C)(C)C)C[C@@H](C)C[C@H](O)[C@H](C)C2=N[C@@H](CCC(=O)N[C@@H](Cc3ccc(OC)cc3)C(=O)N(C)[C@@H](C)C(=O)N1C)CS2 |  | metabolic stability | female CD-1 mouse, liver microsomes | 1 µM, 0 h, pH 7.4 | compound remaining | 100% |
| O=C(O)C(F)(F)C(F)(F)C(F)(F)C(F)(F)C(F)(F)C(F)(F)C(F)(F)F | CYP3A7 | enzyme activity, inhibitor |  | 100 µM, pH 7.4 | inhibition | 35.8% |
| C=C(C)[C@@]12O[C@@]3(/C=C/C=C/CCCCC)O[C@@H]1[C@@H]1[C@@H]4O[C@]4(CO)[C@@H](O)[C@]4(O)C(=O)C(C)=C[C@H]4[C@@]1(O3)[C@H](C)[C@H]2OC(=O)/C=C/c1ccccc1 | MT4 | cell growth or viability, ATP luminescence |  | 96 h | IC50 | > 0.034 µM |
| CC[C@H](C)[C@H]1C(=O)N2CCC[C@H]2C(=O)O[C@H](C(C)(C)C)C[C@@H](C)C[C@H](O)CC2=N[C@@H](CCC(=O)N[C@@H](Cc3ccc(OC)cc3)C(=O)N(C)[C@@H](C)C(=O)N1C)CS2 |  | metabolic stability | female CD-1 mouse, liver microsomes | 1 µM, 0 h, pH 7.4 | compound remaining | 100% |
| COC(=O)N[C@H](C(=O)NN(CC[C@@]1(Cc2ccccc2)C(=O)N([C@H]2c3ccccc3C[C@H]2O)C[C@@H]1O)Cc1ccc(-c2cccnc2)cc1)C(C)(C)C | MT4 | cell growth or viability, XTT |  | 5 days | CC50 | > 50 µM |
| C=C(C)[C@]12C[C@@H](COC(=O)c3ccccc3)[C@@]34OC5(O[C@@H]1[C@@H]3[C@@H]1O[C@]1(CO)[C@@H](O)[C@@]1(O)[C@H]4[C@H]([C@H](C)[C@@H]1OC(=O)c1ccccc1)[C@H](C)CCCCCC[C@H]5O)O2 | MT4 | cell growth or viability, ATP luminescence |  |  | CC50 | > 7 µM |
| COC(=O)N[C@H](C(=O)NN(CC[C@@]1(Cc2ccccc2)C(=O)N([C@H]2c3ccccc3C[C@H]2O[Si](C)(C)C(C)(C)C)C[C@@H]1O[Si](C)(C)C(C)(C)C)Cc1ccc(Br)cc1)C(C)(C)C | MT4 | cell growth or viability, XTT |  | 5 days | CC50 | > 50 µM |
| C=C(C)[C@@]12O[C@@]3(/C=C/C=C/CCCCC)O[C@@H]1[C@@H]1[C@@H]4O[C@]4(CO)[C@@H](O)[C@]4(O)C(=O)C(C)=C[C@H]4[C@@]1(O3)[C@H](C)[C@H]2OC(=O)c1ccccc1 | MT4 | cell growth or viability, ATP luminescence |  | 96 h | IC50 | > 0.034 µM |
| N=c1c2c(-c3ccccc3)c(-c3ccccc3)n(Cc3ccccc3)c2ncn1[C@H]1CC[C@H](O)CC1 |  | metabolic stability | Sprague-Dawley rat, hepatocytes | 1 µM, 4 h | compound remaining | 44% |
| C=C(C)[C@@]12O[C@@]3(/C=C/C=C/C=C/CCC)O[C@@H]1[C@@H]1[C@@H]4O[C@]4(CO)[C@@H](O)[C@]4(O)C(=O)C(C)=C[C@H]4[C@@]1(O3)[C@H](C)[C@H]2OC(=O)/C=C/c1ccc(O)c(OC)c1 | MT4 | cell growth or viability, ATP luminescence |  | 96 h | IC50 | > 0.034 µM |
| O=C(c1ccc(F)cc1F)N1CCC(NCCSC(c2ccc(F)cc2)c2ccc(F)cc2)CC1 |  | metabolic stability | mouse, liver microsomes | 10 µM, 1 h, pH 7.4 | compound remaining | ~30% |
| CCCCCC/C=C/CC(=O)O[C@@]12[C@H](OC(=O)c3ccccc3)[C@@H](C)[C@@]3(O)[C@@H](C=C(CO)C[C@]4(O)C(=O)C(C)=C[C@@H]34)[C@@H]1C2(C)C | MT4 | cell growth or viability, ATP luminescence |  |  | CC50 | > 7 µM |
| O=S(=O)(O)C(F)(F)C(F)(F)C(F)(F)C(F)(F)C(F)(F)C(F)(F)C(F)(F)C(F)(F)F | CYP3A7 | enzyme activity, inhibitor, fluorescence |  |  | IC50 | 20.4 µM |
| C=C(C)[C@@]12O[C@@]3(/C=C/C=C/CCCCC)O[C@@H]1[C@@H]1[C@@H]4O[C@]4(CO)[C@@H](O)[C@]4(O)C(=O)C(C)=C[C@H]4[C@@]1(O3)[C@H](C)[C@H]2OC(=O)/C=C/c1ccc(O)cc1 | MT4 | cell growth or viability, ATP luminescence |  | 96 h | IC50 | > 0.034 µM |
| O=S(=O)(O)C(F)(F)C(F)(F)C(F)(F)C(F)(F)C(F)(F)C(F)(F)F | CYP3A7 | enzyme activity, inhibitor |  | 100 µM, pH 7.4 | inhibition | 48.8% |
| C=C(C)[C@@]12O[C@@]3(/C=C/C=C/C=C/CCC)O[C@@H]1[C@@H]1[C@@H]4O[C@]4(CO)[C@@H](O)[C@]4(O)C(=O)C(C)=C[C@H]4[C@@]1(O3)[C@H](C)[C@H]2OC(=O)/C=C/c1ccccc1 | MT4 | cell growth or viability, ATP luminescence |  | 96 h | IC50 | > 0.034 µM |
| Cc1ncc2n1-c1ccc(Cl)cc1C(c1ccccc1F)=NC2 |  | metabolic stability | male CD-1 mouse, liver microsomes | 1 µM, 30 min | compound remaining | < 7% |
| Cc1ncc2n1-c1ccc(Cl)cc1C(c1ccccc1F)=NC2 |  | metabolic stability | CD-1 mouse, hepatocytes | 1 µM, 4 h | compound remaining | 0.3% |
| COC(=O)N[C@H](C(=O)NN(CC[C@@]1(Cc2ccccc2)C(=O)N([C@H]2c3ccccc3C[C@H]2O)C[C@@H]1O)Cc1ccc(Br)cc1)C(C)(C)C | MT4 | cell growth or viability, XTT |  | 5 days | CC50 | > 50 µM |
| C=C(C)[C@@]12O[C@@]3(c4ccccc4)O[C@@H]1[C@@H]1[C@@H]4O[C@]4(CO)[C@@H](O)[C@]4(O)C(=O)C(C)=C[C@H]4[C@@]1(O3)[C@H](C)[C@H]2OC(=O)/C=C/C=C/C=C/CCC | MT4 | cell growth or viability, ATP luminescence |  | 96 h | IC50 | > 0.034 µM |
| CCCC/C=C/C=C/CC(=O)O[C@@]12[C@H](OC(=O)c3ccccc3)[C@@H](C)[C@@]3(O)[C@@H](C=C(CO)C[C@]4(O)C(=O)C(C)=C[C@@H]34)[C@@H]1C2(C)C | MT4 | cell growth or viability, ATP luminescence |  |  | CC50 | > 7 µM |
